In the library only some 3.1% were active in any assay of this set; here they are far more common.
SIRT5 block = sirtuin-5 (human) deacylase inhibition; actives 1.1% (n = 330,000); Q9NXA8; inhibition, % at 15 µM; AID 652115; Purified SirT5, succinyl-peptide AMC, trypsin-coupled fluorescence; in the data active = inhibition above about 15%
F508del corr = CFTR F508del correction in bronchial cells | actives 0.36% (n = 350,000) | activity (quench increase), % at 7.58 µM | CFBE cells, YFP halide quenching; stimulated with forskolin plus potentiator P3; % fluorescence drop versus neutral controls;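 active = mean added fluorescence quench of at least 8% versus neutral control, with both replicates also reaching 8%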;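 note: cells transiently co-express mutant CFTR-F508del with the halide-sensitive YFP; corrector assay measuring rescue of mutant channel to the surface after 24 h compound exposure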
S100A4 MyoIIA = S100A4-myosin IIA interaction inhibition; P26447; S100A4/TAMRA-MyoIIA peptide fluorescence polarization; inhibition, % at 10.7 µM; actives 0.14% (n = 360,000); AID 652163;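 active = mean inhibition of at least 70% across replicates, with every replicate also reaching that level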
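Material: S100A4 monomer (human). Medium: Calcium-containing HEPES buffer, pH 7.2. Probe or stimulus: labelled myosin peptide probe, 5 nM. Compound dosing: one concentration per compound. Timing: polarization read 5 min after assay mix addition, stable 5–60 min. Benchmarks: DMSO as neutral control, TFP as positive control.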
rRNA inh HTS = inhibits bacterial ribosomal RNA function over humanized ribosomes; E. coli WT GFP vs humanized-ribosome RFP mutants, fluorescence, 24 h; stronger effect = lower value; DMSO median 0, no signal -100; GFP signal change (wild-type ribosome), % (no concentration beside the values); actives 1.6% (n = 350,000); AID 720706;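 active = significant combined selectivity score with lowered wild-type GFP, culture density cut under 30%, mutant RFP and density less affected; inactive = any of these conditions unmet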
ERAP1 inh = inhibitors of human ERAP1 aminopeptidase; Q9NZ08; recombinant ERAP1, Leu-AMC fluorescence, 60 min; inhibition, % at 10.7 µM; actives 0.15% (n = 340,000); AID 652197;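 active = mean replicate inhibition of at least 30%, or all replicates individually reaching that 30% level; inactive = mean below 30% and not every replicate reaching it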
Target sequence (Q9NZ08 whole entry, looked up): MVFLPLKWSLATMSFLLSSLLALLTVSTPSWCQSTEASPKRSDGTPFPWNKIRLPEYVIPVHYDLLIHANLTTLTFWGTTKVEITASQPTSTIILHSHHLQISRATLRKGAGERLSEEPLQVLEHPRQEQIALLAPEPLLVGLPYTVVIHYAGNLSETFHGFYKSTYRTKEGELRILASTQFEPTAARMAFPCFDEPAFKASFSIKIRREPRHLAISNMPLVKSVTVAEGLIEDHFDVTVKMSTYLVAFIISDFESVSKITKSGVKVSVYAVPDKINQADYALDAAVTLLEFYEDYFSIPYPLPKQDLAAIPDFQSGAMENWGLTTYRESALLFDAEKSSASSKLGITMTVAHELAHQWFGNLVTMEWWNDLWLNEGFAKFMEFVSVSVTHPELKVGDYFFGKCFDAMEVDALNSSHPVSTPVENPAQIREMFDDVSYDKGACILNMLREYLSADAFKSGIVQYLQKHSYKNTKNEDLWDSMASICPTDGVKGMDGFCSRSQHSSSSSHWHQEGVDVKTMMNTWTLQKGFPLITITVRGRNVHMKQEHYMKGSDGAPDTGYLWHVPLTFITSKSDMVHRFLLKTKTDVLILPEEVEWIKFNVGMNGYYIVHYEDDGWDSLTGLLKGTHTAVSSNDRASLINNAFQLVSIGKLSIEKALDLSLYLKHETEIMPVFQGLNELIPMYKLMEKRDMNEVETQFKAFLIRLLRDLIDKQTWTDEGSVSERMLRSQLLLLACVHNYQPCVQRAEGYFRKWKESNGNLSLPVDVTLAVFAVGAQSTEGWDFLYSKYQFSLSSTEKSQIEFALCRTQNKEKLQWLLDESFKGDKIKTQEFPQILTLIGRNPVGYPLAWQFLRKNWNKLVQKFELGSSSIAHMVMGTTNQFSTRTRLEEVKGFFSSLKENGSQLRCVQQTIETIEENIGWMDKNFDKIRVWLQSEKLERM
Numbers stand for hits; n = inactive; x = no result given.

SMILES | SIRT5 block | F508del corr | S100A4 MyoIIA | rRNA inh HTS | ERAP1 inh
COc1cccc(S(=O)(=O)N(C)C[C@@H]2Oc3ncc(-c4cc5ccccc5o4)cc3C(=O)N([C@H](C)CO)C[C@@H]2C)c1 | n | n | n | n | n
COc1cccc(NS(=O)(=O)c2ccc3c(c2)N(C(C)=O)CCS3)c1 | n | n | n | n | n
O=C(C[C@H]1CC[C@@H]2NC[C@@H](O)COC[C@H]2O1)NCCN1CCCCC1 | x | n | x | n | x
COc1ccc(NCC(=O)n2c(C)c(C)c3ccccc32)cc1 | n | 9.4 | n | n | n
CO/N=C/C(c1ccc(Cl)nc1)S(=O)(=O)c1ccccc1 (stereo not given) | 21 | n | n | n | n
C/C=C/c1ccccc1[C@H]1[C@@H](CO)N(C(=O)Nc2ccccc2F)[C@H]1C#N | n | n | n | n | n
COc1cc2c(cc1OC)CN(CC(=O)Nc1ccc(C)cc1)CC2 | n | n | n | n | n
Cc1onc(-c2ccccc2)c1C(=O)Nc1ccc(Cl)cn1 | n | n | n | n | n
CC1(C)Cc2ccccc2-c2nnc(SCc3ccccc3)n21 | n | n | n | n | n
Cc1ccc(S(=O)(=O)NCc2ccccc2)cc1C(=O)N1CC(C)CC(C)C1 (stereo not given) | n | 8.3 | n | n | n
CNC[C@H]1OCCCC[C@H](C)Oc2ccc(NC(=O)C3CCCCC3)cc2C(=O)N([C@@H](C)CO)C[C@@H]1C | n | n | n | n | n
Fc1cccc(CCN2C(=S)NC[C@@H]2CC2CCCCC2)c1 | n | n | n | -23 | n
ONC(=Nc1ccccc1Cl)c1ccccc1Cl | n | n | n | -31.5 | n
COc1ccc(-n2cc(C(=O)Nc3cc([N+](=O)[O-])ccc3OC)c3ccccc3c2=O)cc1 | n | x | n | n | n
NC(=O)CSc1nc2ccccc2n1-c1ccccc1 | 26.1 | n | n | n | n
CN1CCN(C(=O)[C@@H]2[C@@H](CO)[C@@H]3Cn4c(cccc4=O)[C@H]2N3S(=O)(=O)c2ccccc2F)CC1 | n | n | n | n | n
CCCC(=O)N1CCN(c2ccc(NC(=O)c3ccc([N+](=O)[O-])o3)cc2Cl)CC1 | n | n | n | -38.6 | n
COc1ccc(O)c(-c2cc(-c3ccc(F)cc3)n[nH]2)c1 | n | n | n | n | n
Cc1cccc(C)c1-n1nnnc1C1(C)CCC(=O)N1Cc1ccco1 (stereo not given) | n | n | n | n | x
CC(=O)N1CCc2c(sc(NC(=O)c3ccc(S(=O)(=O)N(C)C)cc3)c2C#N)C1 | n | n | n | n | n
C[C@H](CO)N1C[C@H](C)[C@H](CN(C)S(C)(=O)=O)Oc2cc(C3=CCCC3)ccc2S1(=O)=O | x | n | x | n | x
CN1CCN(C(=O)C[C@H]2C[C@H]3c4cc(NC(=O)c5ccc6c(c5)OCO6)ccc4O[C@H]3[C@@H](CO)O2)CC1 | n | n | n | n | n
CC[C@@H](NC(=O)[C@@H](Cc1ccccc1)NC(=O)CC[C@H]1O[C@@H](n2ccc(=O)[nH]c2=O)[C@H](O)[C@@H]1O)c1ccccc1 | n | n | n | -8.9 | n
COc1ccc(-c2nc3c(C(=O)NCCN(C)C)cccc3c3ccccc23)cc1 | n | 11.2 | n | n | n
CCOC(=O)N(C)C[C@@H]1OCc2ccccc2-c2ccccc2C(=O)N([C@H](C)CO)C[C@H]1C | n | n | n | n | n
SMILES | SIRT5 block | F508del corr | S100A4 MyoIIA | rRNA inh HTS | ERAP1 inh
N=c1sccn1CC(=O)Nc1ccc(S(N)(=O)=O)cc1 | n | 10.8 | n | n | n
O=C(Nc1nccs1)c1cccc2ccccc12 | 17.8 | n | n | n | n
CC(C)NC(=O)N(C)C[C@H]1OCCCC[C@@H](C)Oc2ccc(NS(=O)(=O)c3ccc(F)cc3)cc2C(=O)N([C@@H](C)CO)C[C@@H]1C | n | n | n | n | n
O=C(Nc1ccc(F)cc1)N1CCCCN2[C@@H](CO)[C@H](c3ccc(C#Cc4ccccn4)cc3)[C@@H]2C1 | n | n | n | n | n
CC(=NNc1nc2ccccc2o1)c1cc2ccccc2cn1 | n | n | n | -21.8 | n
O=C(NCc1cccc(Cl)c1)C1Cc2c(-c3cccc(F)c3)ccnc2O1 (stereo not given) | n | n | n | n | n
CCC(=O)N1C[C@H]2[C@@H](c3ccccc31)[C@H](CO)N2Cc1cc(F)ccc1F | 16 | n | n | n | n
O=C(Cn1ccc2cc(S(=O)(=O)N3CCCCC3)ccc21)NCc1ccccc1F | n | n | n | n | n
COc1ccc2c3c(n(C)c2c1)[C@H](CO)N(S(C)(=O)=O)CC31CCN(C(=O)C2CC2)CC1 | n | n | n | n | n
COc1ccc(NC(=O)N2C[C@H](O)COC[C@@H]3O[C@@H](CC(=O)N4CCCCC4)CC[C@H]32)cc1 | 25.4 | n | n | n | n
CSc1cccc(NC(=O)CSc2nc3ccccc3o2)c1 | n | n | n | -25.0 | n
CNC[C@@H]1OCCCC[C@H](C)Oc2ccc(NS(C)(=O)=O)cc2C(=O)N([C@@H](C)CO)C[C@@H]1C | n | n | 88.7 | n | n
COc1ccc(-c2ccc(-c3nnn(CC(=O)N4CCOCC4)n3)cc2)cc1 | n | x | n | n | n
O=C(c1cccc(F)c1)N1CC[C@@H]2[C@H](CO)Nc3ccc(-c4ccccc4F)cc3[C@@H]21 | n | 11 | x | n | n
O=C(C1CCCC1)N1C[C@@H]2[C@H](c3ccccc31)[C@H](CO)N2C(=O)Cc1ccccn1 | n | n | n | n | n
COc1ccc(N=Nc2ccc(O)c3ncccc23)cc1 | n | n | n | n | n
COc1ccc(NC(=O)C2C(c3ccccc3)C2(Cl)Cl)cc1 (stereo not given) | n | n | n | -39 | n
COc1ccc(C=NNC(=O)CCCC(=O)NN=Cc2ccc(OC)c(O)c2)cc1O | x | 15 | n | n | n
CCN(CCCNC(=O)C1CCC(=O)N1Cc1ccc(C)cc1)c1cccc(C)c1 (stereo not given) | 17 | x | n | n | n
CC(=O)Nc1ccc(NC(=O)C(C)n2nc(C)c([N+](=O)[O-])c2C)cc1 (stereo not given) | 28 | n | n | n | x
Cc1ccc(OCC(=O)N(C)CC(=O)Nc2ccc(F)cc2)c([N+](=O)[O-])n1 | n | x | n | n | n
Cc1cc(C(=O)N/N=C/C=C/c2ccccc2)c(C)o1 | n | n | n | -25 | n
O=C(NNC(=S)Nc1ccc(Br)cc1)c1ccccc1 | n | n | n | n | n
COCC(=O)N1CC2(CCN(Cc3ccccc3Cl)CC2)c2c([nH]c3cc(OC)ccc23)[C@H]1CO | n | n | 85 | n | n
CSc1ccc(C=NNc2ccc(S(=O)(=O)Nc3ccccc3C(=O)O)cc2[N+](=O)[O-])cc1 | n | n | n | n | n
C[C@H](NC(=O)[C@@H]1CCCN1C(=O)[C@@H]1CCCN1C(=O)OC(C)(C)C)c1ccccc1 | 16.4 | n | n | n | n

Source: PubChem BioAssay
